Broadly, the fraction unbound is free concentration divided by total concentration. Read a high fraction unbound as much free substance. Broadly, the Tmax is the time from dosing to the highest level. The inhibition in vivo is the drop in the measured response relative to a control, in per cent.

Series [1] deals with T1, Large neutral amino acids transporter small subunit 2 (Homo sapiens) (UniProt Q9UHI5).
T1 sequence (whole entry): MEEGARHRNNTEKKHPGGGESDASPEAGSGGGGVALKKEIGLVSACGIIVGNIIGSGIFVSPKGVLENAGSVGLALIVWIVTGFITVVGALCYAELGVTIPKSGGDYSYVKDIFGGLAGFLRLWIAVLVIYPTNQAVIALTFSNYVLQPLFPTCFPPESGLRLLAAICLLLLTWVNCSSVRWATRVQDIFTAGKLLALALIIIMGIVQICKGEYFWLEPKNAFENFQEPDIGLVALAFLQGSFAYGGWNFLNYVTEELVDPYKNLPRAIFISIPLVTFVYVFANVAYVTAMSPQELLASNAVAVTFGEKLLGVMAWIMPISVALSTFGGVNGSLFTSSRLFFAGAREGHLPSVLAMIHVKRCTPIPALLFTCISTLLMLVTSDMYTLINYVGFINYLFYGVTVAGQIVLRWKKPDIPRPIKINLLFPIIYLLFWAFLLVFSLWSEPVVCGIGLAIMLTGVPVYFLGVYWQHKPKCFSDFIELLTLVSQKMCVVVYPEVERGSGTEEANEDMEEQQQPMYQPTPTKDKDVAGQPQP
Briefly: Competitive inhibition of [14C]-L-alanine uptake at LAT2 in human MCF7 cells at 25 uM preincubated for 5 mins followed by addition of substrate measured during 5 mins by liquid scintillation counting. It is filed as cell-based.

Series [2] has as its target T2, Large neutral amino acids transporter small subunit 1 (Homo sapiens, UniProt Q01650). Description: Drug uptake in human MCF7 cells assessed as LAT1 mediated drug transport per mg of protein at 100 uM measured 30 mins after cold wash by HPLC analysis. It is filed as ADME, cell-based. To be noted: mcf7, 0.5 h. Put shortly:
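MCF-7 monolayers were incubated with 100 µM compound in HBSS at 37 °C for 5 or 30 min. Cells got three washes with ice-cold or warm (37 °C) HBSS; in the warm 30 min arm they were washed after 5 min and again after 30 min. Lysates (0.1 M NaOH) were quantified by HPLC-UV against a spiked lysate standard curve and normalised to protein (Bio-Rad assay).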

Series [3] concerns the target T2, Large neutral amino acids transporter small subunit 1. Description: Competitive binding to LAT1 in human MCF7 cells at 100 uM after 30 mins in presence of MCT1 inhibitor phloretin by HPLC analysis. In kind it is cell-based. Put shortly:
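MCF-7 cells incubated 30 min at 37 °C in HBSS (pH 7.4) holding 100 µM test compound plus 500 µM competitor. Cells washed three times with ice-cold HBSS and lysed in 0.1 M NaOH. Cell-associated compound measured by HPLC against a lysate-spiked standard curve and normalised to protein. Mean ± SD, n=3.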

The nature of series [4]: Chemical stability of the compound in Tris-HCl buffer at pH 7.4 and 37 degreeC measured after 24 hrs by HPLC method. To be noted: pH 7.4, 24 h. In kind it is physicochemical. The procedure, abridged:
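Incubated in isotonic Tris-HCl buffer, pH 7.4, at 37 °C for 24 h; monitored by UV-HPLC.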

A short description of series [5]: Metabolic stability in human plasma at 37 degreeC in presence of NADPH regenerating system measured after 2 hrs by HPLC analysis. In kind it is ADME, cell-free.
Series [6] has as its target T2, Large neutral amino acids transporter small subunit 1. Description: Inhibition of LAT1 in human MCF7 cells assessed as potentiation of bestatin-induced antiproliferative activity by measuring reduction in cell viability at 25 uM measured after 24 hrs by resazurin dye-based fluorimetric analysis. The procedure, abridged:
(§1)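 MCF-7 cells seeded 2 × 10^4/well on collagen-coated plates, treated one day later in growth medium with inhibitor (25 or 100 µM) plus bestatin or cisplatin (100 µM) for up to 3 days. Viability read daily by resazurin fluorescence (ex 560/em 590 nm). Viability is treated relative to untreated control. Mean ± SD, n=3.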
(The colour change of resazurin is a common sign of viable cells or microbes.)

The target is the same in series [7]. Description: Inhibition of LAT1 in human MCF7 cells assessed as potentiation of bestatin-induced antiproliferative activity by measuring reduction in cell viability at 25 uM measured after 48 hrs by resazurin dye-based fluorimetric analysis. The procedure, abridged:
as §1

The target is the same in series [8]. Briefly: Inhibition of LAT1 in human MCF7 cells assessed as potentiation of bestatin-induced antiproliferative activity by measuring reduction in cell viability at 100 uM measured after 48 hrs by resazurin dye-based fluorimetric analysis. The procedure, abridged: as §1
Series [9] can be described thus: AUC (0 to 480 min) in mouse plasma at 23 umol/kg, ip administered as bolus by LC-MS analysis. It is filed as ADME, organism-based. Details: dose 23 umol/kg, time < 8 hr, route intraperitoneal. Particulars: in vivo, 8 h. The procedure, abridged:
(§2)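 Male adult mice (25 ± 5 g) given a single i.p. bolus at 23 µmol/kg. The dosing solution was 1.36 mM in 10% (v/v) DMSO, 20% (w/v) hydroxypropyl-β-cyclodextrin and 0.9% NaCl. Animals were decapitated at seven time points from 10 to 480 min. Plasma and tissues were acetonitrile-precipitated with repaglinide internal standard and analysed by LC-MS. Parameters were derived from concentration–time data, mean ± SEM (n=3).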

Series [10] in a line: AUC (0 to 480 min) in mouse prostate at 23 umol/kg, ip administered as bolus by LC-MS analysis. It is filed as ADME, organism-based, Prostate gland. Details: dose 23 umol/kg, time < 8 hr, route intraperitoneal. To be noted: in vivo, 8 h. Put shortly: as §2
Series [11] can be described thus: Cmax in mouse liver at 23 umol/kg, ip administered as bolus by LC-MS analysis. In kind it is ADME, organism-based. Details: dose 23 umol/kg, route intraperitoneal. Particulars: in vivo. Put shortly: as §2
The nature of series [12]: Cmax in mouse brain at 23 umol/kg, ip administered as bolus by LC-MS analysis. To be noted: in vivo. Details: dose 23 umol/kg, route intraperitoneal. It is filed as ADME, organism-based. The procedure, abridged: as §2
Series [13] in a line: Fraction unbound in mouse prostate at 23 umol/kg, ip administered as bolus by LC-MS analysis. In kind it is ADME, organism-based, Prostate gland. The procedure, abridged:
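Unbound fraction was measured by equilibrium dialysis at 100 µM in mouse plasma and in brain, liver, kidney, heart and prostate homogenates.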

Series [14] is described as follows: Unbound AUC (0 to 480 mins) in mouse heart at 23 umol/kg, ip administered as bolus by LC-MS analysis. It is filed as ADME, organism-based. To be noted: in vivo. The procedure, abridged: (§3)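 Male mice (25 ± 5 g) dosed i.p. as a bolus at 23 µmol/kg in DMSO/hydroxypropyl-β-cyclodextrin/saline vehicle, sampled at time points 10–480 min; plasma and tissue homogenates (1:3 water) analysed by LC-MS. […] Mean ± SEM.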

Series [15] in a line: fCmax in mouse plasma at 23 umol/kg, ip administered as bolus by LC-MS analysis. In kind it is ADME, organism-based. To be noted: in vivo. Put shortly:
as §3

Series [16] can be described thus: fCmax in mouse prostate at 23 umol/kg, ip administered as bolus by LC-MS analysis. It is filed as ADME, organism-based, Prostate gland. Particulars: in vivo. The procedure, abridged:
as §3

Series [17] can be described thus: fCmax in mouse brain at 23 umol/kg, ip administered as bolus by LC-MS analysis. It is filed as ADME, organism-based. To be noted: in vivo. Put shortly: as §3
Series [18] can be described thus: Tmax in mouse kidney at 23 umol/kg, ip administered as bolus by LC-MS analysis. In kind it is ADME, organism-based. Put shortly:
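Adult male mice (25 ± 5 g) given a single i.p. bolus of 23 µmol/kg, dosing solution 1.36 mM in 10% (v/v) DMSO, 20% (w/v) hydroxypropyl-β-cyclodextrin, 0.9% NaCl in water. Decapitation at time points 10–480 min; plasma, brain, liver, prostate, kidney, heart collected. Acetonitrile precipitation with repaglinide internal standard, LC-MS (ESI positive). tmax and t½β taken from concentration-time data; mean ± SEM, n=3.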

For series [19], the system named is Mus musculus. Description: Binding affinity to LAT1 in mouse brain assessed as inhibition of [14C]-L-leucine uptake at 23 umol/kg, ip measured 10 mins post perfusion with [14C]-L-leucine. In kind it is functional. Put shortly:
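Mice under ketamine/xylazine anaesthesia had the right common carotid artery cannulated. Brains were perfused at 37 °C, 2.5 mL/min, for 30 s with 0.157 µM [14C]-L-leucine, then 2 s with analyte-free buffer at 4 °C. Perfusion took place 10 or 180 min after 23 µmol/kg i.p. dosing.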

The source made the active and inactive calls. The rule behind the calls is not given here.

T2 sequence (Q01650 whole entry): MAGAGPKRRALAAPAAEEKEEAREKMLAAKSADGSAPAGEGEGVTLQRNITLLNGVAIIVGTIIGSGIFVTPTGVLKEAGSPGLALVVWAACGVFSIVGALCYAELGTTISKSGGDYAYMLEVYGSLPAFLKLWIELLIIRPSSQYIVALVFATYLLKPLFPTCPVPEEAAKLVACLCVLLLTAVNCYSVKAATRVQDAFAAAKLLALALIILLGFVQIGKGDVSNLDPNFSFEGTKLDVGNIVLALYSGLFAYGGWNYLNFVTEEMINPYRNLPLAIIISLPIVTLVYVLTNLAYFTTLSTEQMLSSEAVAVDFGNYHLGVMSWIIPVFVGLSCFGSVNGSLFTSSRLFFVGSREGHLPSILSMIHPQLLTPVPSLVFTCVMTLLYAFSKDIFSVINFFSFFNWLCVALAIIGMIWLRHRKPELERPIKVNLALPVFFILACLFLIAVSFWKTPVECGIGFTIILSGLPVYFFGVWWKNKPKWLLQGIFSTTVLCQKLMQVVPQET

On to `CNC(=O)COc1ccc(-c2c(C#N)c(NC(=O)c3cccc(C[C@H](N)C(=O)O)c3)n3c(nc4ccccc43)c2C#N)cc1`, for which, in series [1], the inhibition entry is “inactive”. For the same compound, the Drug uptake in series [2] turned out to be 2.63 nmol/mg. For the same compound, the result in series [3] was Active. Also, the Stability entry in series [4] and in [5] was “Stable” in each case. Further, the Activity in series [6] is 24.7%; in [7], 40.5%; in [8] it was 42.7%. The AUC in [9] stood at 795 nmol/min/mL; in series [10], 1275 nmol/g/min. Moreover, the figures for the Cmax in [11] and in series [12] were 38.7 nmol/g and 0.2 nmol/g, respectively. The same compound yielded a fraction unbound in series [13] of 0.0144. In series [14], the fAUC is listed as 4 nmol/g/min. Also, the fCmax turned out to be 0.19 nmol/mL in series [15], 0.34 nmol/g in series [16] and 0.02 nmol/g in series [17]. Besides, the Tmax in [18] is 10 min. Besides, the inhibition in vivo at 23 µmol/kg in series [19] came to 27%.

For the origin of these results see ChEMBL document CHEMBL4425108, “A Selective and Slowly Reversible Inhibitor of l-Type Amino Acid Transporter 1 (LAT1) Potentiates Antiproliferative Drug Efficacy in Cancer Cells” (J Med Chem, 2016).
